Test results published in ChEMBL document CHEMBL5154735, “Interaction of A3 adenosine receptor ligands with the human multidrug transporter ABCG2” (Eur J Med Chem, 2022).

Columns and labels:
ABCG2 [1] = target: T1, ABCG2 (Homo sapiens, UniProt Q9UNQ0); experiment: Activation of human ABCG2-mediated ATPase activity preincubated for 2 mins followed by ATP addition at 100 nM and measured after 20 mins by colorimetric assay relative to control; settings: read-out: Activity
T1 sequence (Q9UNQ0 whole entry): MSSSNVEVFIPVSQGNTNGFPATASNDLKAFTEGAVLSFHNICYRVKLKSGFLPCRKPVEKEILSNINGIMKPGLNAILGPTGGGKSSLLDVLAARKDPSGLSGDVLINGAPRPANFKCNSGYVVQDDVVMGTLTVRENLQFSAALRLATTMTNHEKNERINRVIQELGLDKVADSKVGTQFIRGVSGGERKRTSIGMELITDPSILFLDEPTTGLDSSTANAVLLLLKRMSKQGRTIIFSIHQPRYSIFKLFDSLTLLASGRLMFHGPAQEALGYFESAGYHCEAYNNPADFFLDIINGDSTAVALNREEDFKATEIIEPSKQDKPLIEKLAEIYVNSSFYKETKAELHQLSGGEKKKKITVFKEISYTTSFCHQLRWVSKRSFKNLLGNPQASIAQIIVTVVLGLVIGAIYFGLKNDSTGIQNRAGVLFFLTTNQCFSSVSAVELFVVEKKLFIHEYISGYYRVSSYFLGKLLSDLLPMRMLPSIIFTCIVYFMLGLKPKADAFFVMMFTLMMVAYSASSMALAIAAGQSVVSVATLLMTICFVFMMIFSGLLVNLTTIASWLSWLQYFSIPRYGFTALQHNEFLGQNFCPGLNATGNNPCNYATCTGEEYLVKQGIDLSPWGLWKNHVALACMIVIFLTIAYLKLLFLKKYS
How it was run: (§1)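 Total membrane vesicles from High-Five insect cells expressing human ABCG2 (hypotonic lysis, differential centrifugation), 10 μg protein/tube, in MES-Tris pH 6.8 buffer with KCl, MgCl2, NaN3, EGTA, ouabain, DTT. Compound in DMSO added ± sodium orthovanadate (0.3 mM), DMSO control. Preincubated 2 min at 37°C, then 5 mM ATP, 20 min. SDS stop, Pi measured colorimetrically. Three independent experiments in duplicate, mean ± SE.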

[2] = target: T2, Broad substrate specificity ATP-binding cassette transporter ABCG2 (Homo sapiens, UniProt Q9UNQ0); experiment: Activation of human ABCG2-mediated ATPase activity preincubated for 2 mins followed by ATP addition and measured after 20 mins by colorimetric assay; how it was run: as §1
T2 sequence (Q9UNQ0 whole entry): T1 sequence (Q9UNQ0 whole entry)

ABCG2 [3] = target: T1, ABCG2; experiment: Inhibition of human ABCG2 in human R5 cells assessed as inhibition of mitoxantrone efflux at 10 uM measured by flow cytometric analysis relative to control; type: cell-based; settings: probe mitoxantrone
How it was run: (§2)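 HEK293 cells transfected with full-length ABCG2 (R-5) or empty pcDNA vector, grown in MEM with 10% FBS and 2 mg/ml G418. Cells incubated in IMDM with 5% FBS, 5 μM mitoxantrone (final) ± compound, 37°C for 45 min. Washed in cold IMDM, resuspended in cold PBS with 1% BSA, read by flow cytometry.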

Adenosine receptor A3 [4] = target: T3, Adenosine receptor A3 (Mus musculus, UniProt Q61618); experiment: Binding affinity towards mouse adenosine A3 receptor
T3 sequence (Q61618 whole entry): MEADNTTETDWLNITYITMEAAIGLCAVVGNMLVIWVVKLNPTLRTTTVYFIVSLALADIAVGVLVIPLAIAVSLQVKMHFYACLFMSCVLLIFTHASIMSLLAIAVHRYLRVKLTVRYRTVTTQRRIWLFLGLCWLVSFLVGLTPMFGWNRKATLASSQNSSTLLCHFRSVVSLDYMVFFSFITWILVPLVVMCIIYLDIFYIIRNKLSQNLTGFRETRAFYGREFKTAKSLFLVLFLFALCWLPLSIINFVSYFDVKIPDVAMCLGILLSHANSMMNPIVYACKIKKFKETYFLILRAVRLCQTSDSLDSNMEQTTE

[5] = target: T2, Broad substrate specificity ATP-binding cassette transporter ABCG2; experiment: Inhibition of human ABCG2 in human R5 cells assessed as inhibition of mitoxantrone efflux measured by flow cytometric analysis; type: cell-based; how it was run: as §2
ABCG2 [6] = target: T1, ABCG2; experiment: Activation of human ABCG2-mediated ATPase activity preincubated for 2 mins followed by ATP addition at 5 uM and measured after 20 mins by colorimetric assay relative to control; settings: read-out: Activity; how it was run: as §1
ABCG2 [7] = target: T1, ABCG2; experiment: Activation of human ABCG2-mediated ATPase activity preincubated for 2 mins followed by ATP addition at 0.5 uM and measured after 20 mins by colorimetric assay relative to control; settings: read-out: Activity; how it was run: as §1
Adenosine receptor A3 [8] = target: T4, Adenosine receptor A3 (Homo sapiens, UniProt P0DMS8); experiment: Binding affinity towards human adenosine A3 receptor
T4 sequence (P0DMS8 whole entry): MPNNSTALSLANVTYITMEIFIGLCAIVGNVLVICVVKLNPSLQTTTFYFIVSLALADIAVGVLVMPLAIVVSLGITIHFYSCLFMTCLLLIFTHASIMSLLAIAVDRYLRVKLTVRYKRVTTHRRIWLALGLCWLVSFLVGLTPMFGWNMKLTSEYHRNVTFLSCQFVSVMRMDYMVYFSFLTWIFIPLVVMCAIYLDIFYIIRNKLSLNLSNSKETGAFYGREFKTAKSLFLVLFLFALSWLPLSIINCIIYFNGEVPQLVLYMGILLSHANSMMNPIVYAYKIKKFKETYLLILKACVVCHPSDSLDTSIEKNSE

ABCG2 [9] = target: T1, ABCG2; experiment: Inhibition of human ABCG2-mediated ATPase activity preincubated for 2 mins followed by ATP addition at 10 uM and measured after 20 mins by colorimetric assay relative to control; how it was run: as §1
ABCG2 [10] = target: T1, ABCG2; experiment: Inhibition of human ABCG2-mediated ATPase activity preincubated for 2 mins followed by ATP addition at 2.5 uM and measured after 20 mins by colorimetric assay relative to control; how it was run: as §1
[11] = target: T2, Broad substrate specificity ATP-binding cassette transporter ABCG2; experiment: Inhibition of human ABCG2-mediated ATPase activity preincubated for 2 mins followed by ATP addition and measured after 20 mins by colorimetric assay; how it was run: as §1

activity at 20 min, 0.1 µM (ABCG2 [1]) | EC50 [2] | Ki (Adenosine receptor A3 [4]) | activity at 20 min, 5 µM (ABCG2 [6]) | activity at 20 min, 0.5 µM (ABCG2 [7]) | Ki (Adenosine receptor A3 [8]) | inhibition at 20 min, 10 µM (ABCG2 [9]) | inhibition at 20 min, 2.5 µM (ABCG2 [10]) | IC50 [11] | SMILES | inhibition at 10 µM (ABCG2 [3]) | IC50 [5]
77.3% | 13.2 nM | > 10000 nM |  |  |  |  |  |  | CCOC(=O)C12CC1[C@@H](n1ccc3c(NCCc4ccccc4)nc(C#Cc4ccccc4)nc31)[C@H](O)[C@@H]2O (single isomer, unassigned) | 92.6% | 440 nM
 | 80 nM |  | 56.8% | 74.4% |  |  |  |  | CNC(=O)C12CC1[C@@H](n1cnc3c(NCc4cccc(Cl)c4)nc(C#Cc4ccc(F)c(F)c4)nc31)[C@H](O)[C@@H]2O (single isomer, unassigned) | 99.2% | 
111% | 13.2 nM |  |  |  | 6820 nM |  |  |  | COc1cc(CCNC2=NC(C#Cc3ccc(Cl)s3)=NC3=NC=NC32)ccc1O (stereo not drawn) | 110% | 4980 nM
74.2% | 24.3 nM |  |  |  | ≥ 99 nM |  |  |  | CCOC(=O)C12CC1[C@@H](n1ccc3c(NCCCc4ccc(OC)c(O)c4)nc(C#Cc4ccc(Cl)s4)nc31)[C@H](O)[C@@H]2O (single isomer, unassigned) | 109% | 600 nM
 |  |  |  |  |  | 74.7% | 54.4% | 2590 nM | CNC(=O)C12CC1[C@@H](n1cnc3c(NCc4cccc(-n5cc(-c6ccc(F)c(F)c6)nn5)c4)nc(C#Cc4ccc(F)cc4)nc31)[C@H](O)[C@@H]2O (single isomer, unassigned) | 102% | 
